The test system of test [1] is Staphylococcus aureus. In words: Antibacterial activity against Staphylococcus aureus after 16 hrs by serial dilution method. The format is functional.
Test [2] relates to Bacillus subtilis. Kind of test: Antibacterial activity against Bacillus subtilis after 16 hrs by serial dilution method. The format is functional.
Test [3] concerns Escherichia coli. In words: Antibacterial activity against Escherichia coli at 1.6125 to […] after 16 hrs by serial dilution method. It is filed as functional, organism-based. The method in brief:
(§1)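 Tube broth dilution MIC in trypticase soya broth. Colonies from a fresh plate were grown 6 h at 37 °C, adjusted to […] with sterile PBS (10⁸ cfu/mL), then diluted 10³-fold in broth to 10⁵ cfu/mL. Compounds were serially diluted across six tubes per organism and 1 mL inoculum was added. Inoculum-only and broth-only controls were run. Incubation was 16 h at 37 °C. MIC was read as no visible growth.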

In test [4] the test system is Pseudomonas aeruginosa. In words: Antibacterial activity against Pseudomonas aeruginosa at 1.6125 to […] after 16 hrs by serial dilution method. It is filed as functional, organism-based. The method, boiled down: as §1
Test [5] deals with Staphylococcus aureus. In words: Antibacterial activity against Staphylococcus aureus at 1.6125 to […] after 16 hrs by serial dilution method. The format is functional, organism-based. The method in brief: as §1
The test system of test [6] is Bacillus subtilis. In words: Antibacterial activity against Bacillus subtilis at 1.6125 to […] after 16 hrs by serial dilution method. It is filed as functional, organism-based. The method in brief: as §1
Test [7] concerns Escherichia coli. In words: Antibacterial activity against Escherichia coli after 16 hrs by serial dilution method. It is filed as functional.
Test [8] deals with Pseudomonas aeruginosa. In words: Antibacterial activity against Pseudomonas aeruginosa after 16 hrs by serial dilution method. It is filed as functional. The method, boiled down:
as §1

In brackets after ≈: the same amount, converted by molar mass. Activity calls are given as the source filed them. No cut-off for these calls is given here.

As a reminder, the MIC is the least concentration at which growth counts as inhibited. For `Cc1ccc(C)c(Nc2ncnc3c2Cc2ccccc2O3)c1`, the MIC against Staphylococcus aureus [1] and against Bacillus subtilis [2] was 1.61 µg/mL (≈ 5.32 µM) throughout. Moreover, the MIC result in the test with Escherichia coli [3] and in the test with Pseudomonas aeruginosa [4] was “inactive” throughout.
Take `Clc1ccc(Nc2ncnc3c2Cc2ccccc2O3)c(Cl)c1`: the MIC result in the test on Staphylococcus aureus [5], in the test with Bacillus subtilis [6], with Escherichia coli [3] and with Pseudomonas aeruginosa [4] was “inactive” in each case.
On to `c1ccc(CNc2ncnc3c2Cc2ccccc2O3)cc1`, for which the MIC is 1.61 µg/mL (≈ 5.57 µM) with Staphylococcus aureus [1], 1.61 µg/mL (≈ 5.57 µM) against Bacillus subtilis [2] and 25 µg/mL (≈ 86.4 µM) in the test with Escherichia coli [7]. For the same compound, the MIC entry in the test with Pseudomonas aeruginosa [4] was “inactive”.
Take `Cc1cc(C(F)(F)F)ccc1Nc1ncnc2c1Cc1ccccc1O2`: the MIC entry in the test on Staphylococcus aureus [5], in the test with Bacillus subtilis [6], with Escherichia coli [3] and in the test with Pseudomonas aeruginosa [4] was “inactive” in each case.
For the compound `c1ccc(CN2CCC(Nc3ncnc4c3Cc3ccccc3O4)CC2)cc1`, the results for the minimum inhibitory concentration (MIC) with Staphylococcus aureus [1], in the test with Bacillus subtilis [2] and against Escherichia coli [7] were 1.61 µg/mL (≈ 4.33 µM), 1.61 µg/mL (≈ 4.33 µM) and 3.12 µg/mL (≈ 8.39 µM), respectively. For the same compound, the MIC entry in the test on Pseudomonas aeruginosa [4] was “inactive”.
For the compound `Cc1cnc(Nc2ncnc3c2Cc2ccccc2O3)s1`, the MIC result in the test on Staphylococcus aureus [5], in the test with Bacillus subtilis [6] and in the test with Escherichia coli [3] was “inactive” each time. The compound further showed an MIC against Pseudomonas aeruginosa [8] of 25 µg/mL (≈ 84.4 µM).
For the compound `Clc1ccc(CNc2ncnc3c2Cc2ccccc2O3)cc1`, the MIC was determined as 1.61 µg/mL (≈ 4.98 µM) against Staphylococcus aureus [1], 1.61 µg/mL (≈ 4.98 µM) in the test on Bacillus subtilis [2] and 50 µg/mL (≈ 154 µM) in the test with Escherichia coli [7]. For the same compound, the MIC entry in the test with Pseudomonas aeruginosa [4] was “inactive”.
With `c1ccc2c(c1)Cc1c(NC34CC5CCCC(C3)C5C4)ncnc1O2` (stereo not drawn), the MIC entry in the test with Staphylococcus aureus [5] and in the test on Bacillus subtilis [6] was “inactive” each time. Further, the minimum inhibitory concentration (MIC) against Escherichia coli [7] and against Pseudomonas aeruginosa [8] was 50 µg/mL (≈ 150 µM) in each case.
For the compound `Nc1ncnc2c1Cc1ccccc1O2`, the MIC entry in the test on Staphylococcus aureus [5], with Bacillus subtilis [6], in the test on Escherichia coli [3] and with Pseudomonas aeruginosa [4] was “inactive” in each case.
In the test with Staphylococcus aureus [1], `Cc1ccc(Nc2ncnc3c2Cc2ccccc2O3)cc1F` gave an MIC of 50 µg/mL (≈ 163 µM). Besides, the MIC result with Bacillus subtilis [6], in the test with Escherichia coli [3] and with Pseudomonas aeruginosa [4] was “inactive” throughout.
Regarding `c1ccc2c(c1)Cc1c(Nc3cccc4ccccc34)ncnc1O2`, the MIC against Staphylococcus aureus [1] and with Bacillus subtilis [2] was 1.61 µg/mL (≈ 4.96 µM) throughout. Moreover, the MIC entry in the test with Escherichia coli [3] and with Pseudomonas aeruginosa [4] was “inactive” in each case.
Consider `CO/N=C(\C(=O)N[C@@H]1C(=O)N2C(C(=O)O)=C(CSc3nc(=O)c(O)nn3C)CS[C@H]12)c1csc(N)n1` [CEFTRIAXONE], for which the MIC in the test on Staphylococcus aureus [1] was 3.12 µg/mL (≈ 5.63 µM); in the test with Bacillus subtilis [2] it was 1.61 µg/mL (≈ 2.91 µM); against Escherichia coli [7], 1.61 µg/mL (≈ 2.91 µM); in the test with Pseudomonas aeruginosa [8], 1.61 µg/mL (≈ 2.91 µM).

The values above are taken from ChEMBL document CHEMBL1165898, “Novel chromeno [2,3-b]-pyrimidine derivatives as potential anti-microbial agents” (2010).
